# In article PMC8276234 (Journal of medicinal chemistry, 2019):
# Key:
# U87MG = assay: MTT growth inhibition assay, U87MG; assay type: cell-based, human; details: read-out: IC50, cytotoxicity U87MG, 72 hours, listed as 6 (BAP2)
# Outline: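 U87MG seeded at 5000 cells/well, incubated overnight at 37 °C and 5% CO2, then given test compound or vehicle for 72 h. MTT (3 mg/mL) was added for 4 h at 37 °C. Formazan was dissolved in DMSO with 15 min shaking at room temperature and read at 570 nm. Inhibition was calculated as [1-(At-Ab)/(Ac-Ab)]×100 against untreated and blank wells.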
# wild-type PDI = wild-type PDI (Homo sapiens, UniProt P07237); assay: Thermal shift assay, wild-type PDI; assay type: binding; details: recombinant PDI, dose-dependent, up to 100 μM
# Outline: (§1)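 Purified PDI (wild-type, C53S/C397S or H256A; 0.5 mg/mL in 50 mM Tris, pH 7.0) was mixed with compound in DMSO and ROX dye. Samples were heated from 25 to 99 °C at 1 °C/min. Boltzmann melting temperature was compared with the 5% DMSO control.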
# C53S/C397S PDI = C53S/C397S PDI (Homo sapiens, UniProt P07237, C397S/C53S); assay: Thermal shift assay, C53S/C397S PDI; assay type: binding; details: 100 μM
# Outline: as §1
# A172 cells [1] = assay: Transwell migration assay; assay type: cell-based, human; details: 4 hours, 30 μM
# Outline: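 Treated A172 cells (1 x 10^5) were seeded into inserts with 8.0 µm PET membranes in serum-free medium. The lower well held DMEM with 10% FBS, and FBS-free wells served as control. After 4 h, cells were Giemsa-stained and 5 fields per well were imaged at 10X.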
# H256A PDI [2] = biological target: T1, H256A PDI (Homo sapiens, UniProt P07237, H256A); assay: Thermal shift assay, H256A PDI; assay type: binding; details: 100 μM
# Outline: as §1
# H256A PDI [3] = biological target: T1, H256A PDI; assay: PDI reductase assay, H256A mutant PDI; assay type: biochemical; details: 10 μM
# Outline: (§2)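 N-terminal His-tagged human PDI was expressed in E. coli BL21(DE3) pLysS with 1 mM IPTG for 4 h at 37 °C. It was purified on Ni-NTA and dialyzed into 100 mM sodium phosphate, 2 mM EDTA, pH 7.0. PDI (0.4 μM) was preincubated 1 h with compound in phosphate/EDTA buffer with 8 μM DTT. DTT (500 μM) and bovine insulin (130 μM) were then added at room temperature. Aggregation was read at 620 nm. Percent activity came from the 0–80 min change, corrected for DTT alone.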
# GBM cell = assay: Combination with As2O3, GBM cell proliferation; assay type: cell-based
# A172 cells [4] = assay: Wound healing assay; assay type: cell-based, human; details: 24 hours, BAP2 at 10 μM
# Outline: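 A172 cells were seeded at 50,000/well, grown overnight, then kept in serum-free DMEM for 24 h. A scratch was made and compounds added. Cells grew 24 h, until DMSO-control scratches closed, then were Giemsa-stained and imaged at 10X.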
# b’ domain of PDI = b’ domain of PDI (Homo sapiens, UniProt P07237); assay: ANS spectral scan; assay type: binding; details: 5 μM PDI, 100 μM compound
# Outline: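 Human PDI was preincubated with 100 μM compound or matching DMSO in TBS at 37 °C for 1 h. ANS was then added, followed by 20 min in the dark at 25 °C. Fluorescence spectrum: Ex 370 nm, Em 400–700 nm.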
# PDI = PDI (Homo sapiens, UniProt P07237); assay: PDI reductase assay after competition with N-acetyl cysteine; assay type: biochemical; details: compound 40 μM; 0, 1, 2 or 5 mM NAC; listed as BAP2
# Outline: as §2
# D54 cells = assay: Clonogenic survival assay with ionizing radiation; assay type: cell-based; details: 1 μM, 0-6 Gy
# Outline: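 D54 monolayer cells (37 °C, 5% CO2, mycoplasma-tested, STR-authenticated) were irradiated at 0, 1, 2, 4 or 6 Gy and plated immediately at 200, 200, 400, 600 and 1000 cells/well. Test compounds (1 μM), reference inhibitor (0.05 μM) or DMSO were added. After 10–12 days, colonies were stained with 0.1% crystal violet.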
# GRP78 = assay: Western blot, GRP78 expression; assay type: cell-based, human; details: U87MG cells; 20 μM (PACMA31 1.0 μM), 24 hours
# Outline: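 Treated U87MG cells were lysed by sonication in Tris/NaCl/Triton X-100/SDS buffer (pH 7.4) and spun at 13,500×g, 4 °C, 10 min. Protein was quantified by BCA. 30 μg per lane ran on 10% gels and transferred to PVDF. Primary antibodies were applied overnight at 4 °C. Fluorescent secondaries were imaged.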
# T1 sequence (P07237 18-508 H256A): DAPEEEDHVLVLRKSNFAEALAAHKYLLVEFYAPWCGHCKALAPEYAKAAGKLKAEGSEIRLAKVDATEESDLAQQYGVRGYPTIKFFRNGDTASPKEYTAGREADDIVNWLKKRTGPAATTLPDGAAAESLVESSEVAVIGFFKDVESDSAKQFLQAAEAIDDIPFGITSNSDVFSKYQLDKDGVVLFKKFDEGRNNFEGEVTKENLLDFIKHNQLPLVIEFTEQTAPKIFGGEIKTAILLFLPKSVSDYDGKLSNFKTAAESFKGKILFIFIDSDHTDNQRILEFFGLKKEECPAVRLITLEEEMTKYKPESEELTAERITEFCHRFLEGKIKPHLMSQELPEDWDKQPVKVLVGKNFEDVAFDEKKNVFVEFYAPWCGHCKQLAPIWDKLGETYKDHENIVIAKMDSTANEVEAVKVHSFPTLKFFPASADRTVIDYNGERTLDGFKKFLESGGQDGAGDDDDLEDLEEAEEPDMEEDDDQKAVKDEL
# C53S/C397S PDI, sequence (P07237 18-508 C53S/C397S): as the sequence (P07237 18-508 H256A) above, with C36S, A239H, C380S counted along it
# b’ domain of PDI, sequence (P07237 18-508): as the sequence (P07237 18-508 H256A) above, with A239H counted along it
# wild-type PDI, sequence (P07237 18-508): as the sequence (P07237 18-508 H256A) above, with A239H counted along it
# PDI, sequence (P07237 18-508): as the sequence (P07237 18-508 H256A) above, with A239H counted along it
compound,measurement,setting,value
"N#Cc1cccc(/C=C/C(=O)c2ccc(O)cc2)c1 [Compound 6, (E)-3-(3-(4-Hydroxyphenyl)-3-oxoprop-1-en-1-yl)benzonitrile]",IC50,U87MG,10.3 ± 2.3 µM
same,increase of melting temperature,wild-type PDI,more than 1 °C
same,stabilization (thermal shift) in the C53S/C397S mutant,C53S/C397S PDI,but not the C53S/C397S mutant
same,transwell migration,A172 cells [1],inhibited migration
same,stabilization (thermal shift) in the H256A mutant,H256A PDI [2],abolished
same,activity against H256A mutant PDI,H256A PDI [3],abolished upon mutation
same,inhibition of GBM cell proliferation in combination with As2O3,GBM cell,synergistically
same,wound healing / cell migration,A172 cells [4],inhibited wound healing
same,effect on ANS fluorescence,b’ domain of PDI,hindered the ability of ANS to fluoresce
same,activity after competition with N-acetyl cysteine (NAC),PDI,unaffected by up to 5 mM NAC
same,synergy with ionizing radiation (IR),D54 cells,synergized with IR
same,expression of GRP78,GRP78,increase in expression of GRP78
